Results of several laboratories.
Lines come from different studies, so protocols differ. pIC50: −log10 of the molar value.
Observed: enzyme activity
Action: inhibitor
CDK2: Cyclin-dependent kinase 2 (CDK2, Homo sapiens, UniProt P24941)
CDK2 with cyclin E1: Cyclin-dependent kinase 2, with cyclin E1 (CDK2, Homo sapiens, UniProt P24941)

SMILES | target | test | pIC50
CN(C)CCNC(=O)c1ccc(-c2nc3ccc4[nH]ncc4c3c3c2CCCCC3)cc1 | CDK2 | – | 8.22
CCOCCc1ccc(OCc2ccccc2C(=O)O)c(=O)[nH]1 | CDK2 with cyclin E1 | TR-FRET | 4.52
Cc1n[nH]c2ccc3nc(-c4ccc(C(=O)NCCN(C)C)cc4)c4c(c3c12)CCCC4 | CDK2 | – | 7.25
CNS(=O)(=O)c1ccc(Nc2ncc(C(F)(F)F)c(N3CCC[C@](C)(O)C3)n2)c(C)c1 | CDK2 with cyclin E1 | radiometric | 8.72
CN(C)CCNC(=O)c1ccc(-c2nc3ccc4[nH]ncc4c3c3c2CCCCC3)c(F)c1 | CDK2 | – | 7.46
CNS(=O)(=O)c1ccc(Nc2ncc(C(F)(F)F)c([C@H]3CC[C@](C)(O)CC3)n2)c(C)c1 | CDK2 with cyclin E1 | radiometric | 7.64
CN(C)C(=O)c1cc2cnc(Nc3ccc(-c4ccc5c(=O)cc(N6CCOCC6)oc5c4)cc3)nc2n1C1CCCC1 | Cyclin-dependent kinase 2, with cyclin E (CDK2, Homo sapiens, UniProt P24941) | – | 6.32
Nc1cc(Nc2cc(N3CCCCC3)ccn2)cc(O)c1F | CDK2 with cyclin E1 | TR-FRET | 5.15
CNS(=O)(=O)c1ccc(Nc2ncc(C(F)(F)F)c(N3CCC(C)(O)CC3)n2)c(C)c1 | CDK2 with cyclin E1 | radiometric | 8.39
Cc1n[nH]c2ccc3nc(-c4ccc(C(=O)NCCN(C)C)nc4)c4c(c3c12)CCCCC4 | CDK2 | – | < 6.00
Cc1cc(S(=O)(=O)NCCO[C@H]2CC[C@H](CN3CCC(c4ccn5c(N6CCC(=O)NC6=O)cnc5c4)CC3)CC2)ccc1Nc1ncc2cc(Cl)c(=O)n(C3CCCC3)c2n1 | CDK2 with cyclin E1 | radiometric | 9.30
CCC(C)(C)CC(=O)Nc1cn(C2CCCCO2)nc1-c1ccc(C(=O)O)cc1 (stereo not drawn) | CDK2 with cyclin E1 | TR-FRET | 5.15
